Experiments:
Hepatocyte [1] = test: Drug level in Sprague-Dawley rat cryopreserved hepatocytes treated with 25 uM VU0409106 by LC-UV-MS analysis; format: ADME, cell-based
[2] = Drug level in cynomolgus monkey hepatic S9 fraction treated with 25 uM VU0409106 by LC-UV-MS analysis; format: ADME, tissue-based, Macaca fascicularis, Liver
In short: (§1)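 Hepatic S9 (5 mg/ml) in 0.1 M potassium phosphate pH 7.4 with 3 mM MgCl2 and 25 µM substrate, 37°C, 1 h under ambient oxygen; NADPH (2 mM) added in select runs. Reactions started by adding substrate. Protein precipitated with 2 volumes MeCN and the supernatant dried under nitrogen, reconstituted in 85:15 10 mM ammonium formate (pH 4.1)-MeCN, then analysed by LC-MS.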

Plasma [3] = test: Retention time in Sprague-Dawley rat plasma treated with 56.6 mg/kg, ip VU0409106 single dose; format: ADME, organism-based; design: dose 56.6 mg/kg, route intraperitoneal; conditions: in vivo
In short: (§2)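 Male Sprague-Dawley rats given a single intraperitoneal dose of 56.6 mg/kg. Plasma extracted with 2 volumes acetonitrile and centrifuged; metabolites profiled by LC-MS/MS.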

[4] = Drug level in human hepatic S9 fraction treated with 25 uM VU0409106 by LC-UV-MS analysis; format: ADME, tissue-based, Liver; in short: as §1
[5] = Drug level in Sprague-Dawley rat hepatic S9 fraction treated with 25 uM VU0409106 by LC-UV-MS analysis; format: ADME, tissue-based, Liver; in short: as §1
Plasma [6] = test: Drug level in Sprague-Dawley rat plasma treated with 56.6 mg/kg, ip VU0409106 single dose by LC-MS/MS analysis; format: ADME, organism-based; design: dose 56.6 mg/kg, route intraperitoneal; conditions: in vivo; in short: as §2
[7] = Drug level in Sprague-Dawley rat hepatic S9 fraction treated with 25 uM VU0409106 by LC-MS/MS analysis in presence of 100 uM allopurinol xanthine oxidase inhibitor; format: ADME, tissue-based, Liver; in short: as §1
[8] = Drug level in Sprague-Dawley rat hepatic S9 fraction treated with 3-fluoro-N-(4-methylthiazol-2-yl)-5-(6-oxo-1,6-dihydropyrimidin-5-yloxy)benzamide by LC-MS/MS analysis in presence of 100 uM allopurinol xanthine oxidase inhibitor; format: ADME, tissue-based, Liver
Hepatocyte [9] = test: Drug level in human cryopreserved hepatocytes treated with 25 uM VU0409106 by LC-MS/MS analysis in presence of 1-ABT pan-450 inactivator; format: ADME, cell-based
In short: (§3)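 Pooled cryopreserved hepatocytes (2 × 10^6 cells/ml) in Krebs-Henseleit buffer, 25 µM substrate, 37°C for 4 h. Rat donors were 14 males, cynomolgus 4 males, human 20 mixed gender. Cells precipitated with 2 volumes MeCN, centrifuged at 4°C; supernatant dried under nitrogen, reconstituted in 15% aqueous MeCN for LC-MS.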

Hepatocyte [10] = test: Drug level in human cryopreserved hepatocytes treated with 25 uM VU0409106 by LC-MS/MS analysis; format: ADME, cell-based; in short: as §3
Hepatocyte [11] = test: Drug level in Sprague-Dawley rat cryopreserved hepatocytes treated with 25 uM VU0409106 by LC-MS/MS analysis in presence of 1-ABT pan-450 inactivator; format: ADME, cell-based
[12] = Drug level in cynomolgus monkey cryopreserved hepatocytes treated with 25 uM VU0409106 by LC-MS/MS analysis; format: ADME, cell-based, Macaca fascicularis, Hepatocyte; in short: as §3

Row | Drug metabolism (Hepatocyte [1]) | Drug metabolism [2] | Retention_time (Plasma [3]) [min] | Drug metabolism [4] | Drug metabolism [5] | Drug metabolism (Plasma [6]) | Drug metabolism [7] | Drug metabolism [8] | Drug metabolism (Hepatocyte [9]) | Drug metabolism (Hepatocyte [10]) | Drug metabolism (Hepatocyte [11]) | Drug metabolism [12] | SMILES
1 | metabolite_detected | metabolite_detected | 12.3 | metabolite_detected | metabolite_detected | metabolite_detected | metabolite_not_detected | metabolite_not_detected |  |  |  |  | Cc1csc(NC(=O)c2cc(F)cc(Oc3c[nH]c(=O)[nH]c3=O)c2)n1
2 | metabolite_detected | metabolite_detected | 13.4 | metabolite_detected |  | metabolite_detected |  |  | metabolite_not_detected | metabolite_detected | metabolite_not_detected | metabolite_detected | Cc1csc(NC(=O)c2cc(O)cc(Oc3c[nH]c(=O)[nH]c3=O)c2)n1
